The source of these data is publication PMC9014391 (Heliyon, 2022).

Structures are written as SMILES.

In series [1] the test system is HCT-116^G13D. Description: SRB assay. It counts as cell-based. The note with it: Homo sapiens, 48 h. Put shortly:
(§1)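 Sulforhodamine B assay. Cells were plated at 5000–10,000/well according to doubling time, then after 24 h exposed to a 7-point, 2-fold dilution series for 48 h at 37 °C, with paclitaxel as positive control. Cells were TCA-fixed 1 h at 4 °C and stained with 0.4% SRB, with unbound dye removed by 1% acetic acid. Bound dye was dissolved in 10 mM Tris pH 10.4 and read at 540 nm. IC50 was obtained by curve fitting; quadruplicates.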
In general terms: The SRB assay estimates cell density from bound dye.

Series [2] concerns SW-620^G12V. Put plainly: SRB assay. The class given is cell-based. The note with it: Homo sapiens, 48 h. Put shortly: as §1
In series [3] the test system is HCT-116^G13D parental derived colonospheres. Put plainly: 3D colonospheres chemotherapy treatment. It counts as cell-based, Human. The following applies: 5-FU 14.7 μM, PMBA 1.7 μM, after ten days of growth. Put shortly: (§2)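 Colonospheres grown from single-cell suspensions at low density in serum-free DMEM/F12 with FGF (10 ng/mL), EGF (20 ng/mL) and B27. Medium was refreshed every 3–4 days, and spheres were passaged by syringe dissociation. After ten days of growth, parental- or CSC-derived colonospheres were exposed to 5-FU (14.7/78 μM) and/or test compound (1.7/2.2 μM). Response was judged by metabolically active cells and sphere dissociation, with phase-contrast imaging.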

The test system of series [4] is HCT-116^G13D-CSCs derived colonospheres. Put plainly: 3D colonospheres chemotherapy treatment. It counts as cell-based, Human. The following applies: 5-FU 14.7 μM, even with prolonged exposure. In outline: as §2
Series [5] deals with SW-620^G12V-CSC derived colonospheres. Description: 3D colonospheres chemotherapy treatment. It counts as cell-based, Human. The note with it: 5-FU 78 μM, even with prolonged exposure. Put shortly:
as §2

The subject of series [6] is ABCB1. Put plainly: qRT-PCR after chemotherapy treatment. The note with it: HCT-116^G13D- and SW-620^G12V–CSCs, 48 h; printed '∼4 and 2-fold' for 'ABCB1 and ABCC1'. It counts as cell-based, Human. A general note: Real-time PCR tracks product formation cycle by cycle.
In series [7] the test system is ABCC1. Description: qRT-PCR after chemotherapy treatment. The note with it: HCT-116^G13D- and SW-620^G12V–CSCs, 48 h; printed '∼4 and 2-fold' for 'ABCB1 and ABCC1'. It counts as cell-based, Human.
Series [8] has as its system ALDH1A1, ALDH1A3 and ALDH3A1. Put plainly: qRT-PCR after chemotherapy treatment. The note with it: HCT-116^G13D and SW-620^G12V, 48 h. It counts as cell-based, Human. Put shortly:
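Parental monolayers and 10-day colonospheres were treated 48 h with 5-FU (14.7/78 μM), test compound (1.7/2.2 μM) or both, with 0.2% DMSO (final) as control. RNA was extracted with Tri-reagent and DNase-treated, then reverse-transcribed. SYBR green qPCR ran 95 °C 2 min, then 40 cycles of 95 °C 5 s/60 °C 5 s, with a final 72 °C 5 min. Expression was normalised to GAPDH.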

The format of series [9] is in vivo, Balb/c mice. In outline:
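Male or unspecified Balb/c mice (20–22 g), fasted overnight, four groups of five. Single oral doses were given in 0.5% DMSO/10% Solutol/water at 10 mL/kg: test compound 20 mg/kg and 5-FU 40 mg/kg, alone or combined. Retro-orbital blood was taken at 0–10 h into EDTA by sparse sampling, two samples per group. Plasma (50 μL) was protein-precipitated with methanol, centrifuged, and the organic layer analysed.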

Series [10] deals with advanced CRC. The note with it: background statement, ref not given; cited from earlier work.
Where [11] appears, read: Balb/c, mouse, plasma, po, 40 mg.

In general, IC50 refers to the concentration that gives 50% inhibition. A high value points to a need for much substance. As a reminder, the AUC(0-inf) is total exposure, with the tail of the curve extrapolated. Lower therefore signals low exposure. One may read the AUC(0-t) as exposure summed from dosing to a finite time, without extrapolation to infinity. Higher therefore signals more exposure. By Cmax is commonly meant the highest concentration seen after dosing. A word on the half-life: it is the time needed for the level to fall by half in the phase considered. A lower half-life goes with rapid decline. In the case of `O=c1[nH]cc(F)c(=O)[nH]1` [5-FU, 5-Fluorouracil], in series [1], the IC50 was 14.8 µM. This molecule gave an IC50 in series [2] of 78.3 µM. Besides, in series [3], the “response of colonospheres to treatment” value is “sensitive”. Also, the “response of colonospheres to treatment” value in [4] was “resistant”. Also, the “response of colonospheres to treatment” value in [5] is reported as “resistant”. In series [6], the “ABCB1 expression, fold down regulated” value is “did not alter the expression”. In [7], the “ABCC1 expression, fold down regulated” value is listed as “did not alter the expression”. Besides, in series [8], the “ALDH1A1, ALDH1A3 and ALDH3A1 expression” value is on record as “did not alter the expression”. The Vd in [9] (5-FU alone, oral 40 mg) was 56.32 L/kg. Further, in series [9] (setting [11]), the AUC(0-inf) is 1140 ng·h/mL, the AUC(0-t) was 1110 ng·h/mL, the concentration peaked (Cmax) at 2450 ng/mL and the half-life was 1.1 h. Also, the curative accountability in series [10] is given as 10–15%.
